Measurements reported in ChEMBL document CHEMBL2407075, “Sulphonamido-quinoxalines: search for anticancer agent” (Eur J Med Chem, 2013).

System: MDA-MB-435
Test: Growth inhibition of human MDA-MB-435 cells at 10 uM after 48 hrs by sulforhodamine B assay
Assay type: functional
Conditions: MDA-MB-435, 48 h, read-out: GI
In short: (§1)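 Single-dose screen at 10 µM across the NCI 60 panel. Cells in RPMI 1640 with 5% FBS and 2 mM L-glutamine, plated at 5000–40,000/well and preincubated 24 h at 37 °C, 5% CO2. Drug in DMSO, 48 h exposure. Fixed with TCA, stained with SRB, A515 read. Percent growth is taken relative to untreated control, and inhibition is 100 minus growth.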

Question: For O=S(=O)(Nc1cccc2ccccc12)c1ccc2nc(-c3ccccc3)c(-c3ccccc3)nc2c1, which inhibition of growth at 10 µM is on record?
Answer: 20.4%

System: not listed separately
Test: Growth inhibition of human EKVX cells at 10 uM after 48 hrs by sulforhodamine B assay
Assay type: functional
Conditions: read-out: GI
In short: (§2)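 NCI-60 one-dose primary screen at a single 10 µM concentration. Cells in RPMI 1640 with 5% FBS, preincubated 24 h at 37 °C, 5% CO2. Drug exposure 48 h, then TCA fixation, SRB staining and absorbance at 515 nm. Percent growth calculated against time-zero and untreated control wells, then converted to percent growth inhibition.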

Question: With O=S(=O)(Nc1cccc2ccccc12)c1ccc2nc(-c3ccccc3)c(-c3ccccc3)nc2c1 as the compound, how does the inhibition of growth at 10 µM read?
Answer: 71.2%

System: U-251
Test: Growth inhibition of human U251 cells at 10 uM after 48 hrs by sulforhodamine B assay
Assay type: functional
Conditions: U-251, 48 h, read-out: GI
In short: as §1

Question: Which inhibition of growth at 10 µM does the source give for O=S(=O)(Nc1cccc2ccccc12)c1ccc2nc(-c3ccccc3)c(-c3ccccc3)nc2c1 here?
Answer: 7.23%

System: NCI-H522
Test: Growth inhibition of human NCI-H522 cells at 10 uM after 48 hrs by sulforhodamine B assay
Assay type: functional
Conditions: NCI-H522, 48 h, read-out: GI
In short: as §1

Question: With O=S(=O)(Nc1cccc2ccccc12)c1ccc2nc(-c3ccccc3)c(-c3ccccc3)nc2c1 as the compound, how does the inhibition of growth at 10 µM read?
Answer: 47.8%

System: NCI-H322M
Test: Growth inhibition of human NCI-H322M cells at 10 uM after 48 hrs by sulforhodamine B assay
Assay type: functional
Conditions: read-out: GI
In short: as §1

Question: For O=S(=O)(Nc1cccc2ccccc12)c1ccc2nc(-c3ccccc3)c(-c3ccccc3)nc2c1, which inhibition of growth at 10 µM is on record?
Answer: 22.2%

System: MOLT-4
Test: Growth inhibition of human MOLT4 cells at 10 uM after 48 hrs by sulforhodamine B assay
Assay type: functional
Conditions: MOLT-4, 48 h, read-out: GI
In short: as §1

Question: For O=S(=O)(Nc1cccc2ccccc12)c1ccc2nc(-c3ccccc3)c(-c3ccccc3)nc2c1, which inhibition of growth at 10 µM is on record?
Answer: 47.8%

System: MDA-MB-468
Test: Growth inhibition of human MDA-MB-468 cells at 10 uM after 48 hrs by sulforhodamine B assay
Assay type: functional
Conditions: MDA-MB-468, 48 h, read-out: GI
In short: as §1

Question: For O=S(=O)(Nc1cccc2ccccc12)c1ccc2nc(-c3ccccc3)c(-c3ccccc3)nc2c1, which inhibition of growth at 10 µM is on record?
Answer: 54.9%

System: SK-OV-3
Test: Growth inhibition of human SKOV3 cells at 10 uM after 48 hrs by sulforhodamine B assay
Assay type: functional
Conditions: SK-OV-3, 48 h, read-out: GI
In short: as §1

Question: With O=S(=O)(Nc1cccc2ccccc12)c1ccc2nc(-c3ccccc3)c(-c3ccccc3)nc2c1 as the compound, how does the inhibition of growth at 10 µM read?
Answer: 5.86%

System: not listed separately
Test: Growth inhibition of human Hs 578T cells at 10 uM after 48 hrs by sulforhodamine B assay
Assay type: functional
Conditions: read-out: GI
In short: as §2

Question: With O=S(=O)(Nc1cccc2ccccc12)c1ccc2nc(-c3ccccc3)c(-c3ccccc3)nc2c1 as the compound, how does the inhibition of growth at 10 µM read?
Answer: 24%

System: UACC-257
Test: Growth inhibition of human UACC257 cells at 10 uM after 48 hrs by sulforhodamine B assay
Assay type: functional
Conditions: UACC-257, 48 h, read-out: GI
In short: as §1

Question: Which inhibition of growth at 10 µM does the source give for O=S(=O)(Nc1cccc2ccccc12)c1ccc2nc(-c3ccccc3)c(-c3ccccc3)nc2c1 here?
Answer: 21.7%

System: NCI-H226
Test: Growth inhibition of human NCI-H226 cells at 10 uM after 48 hrs by sulforhodamine B assay
Assay type: functional
Conditions: NCI-H226, 48 h, read-out: GI
In short: as §1

Question: For O=S(=O)(Nc1cccc2ccccc12)c1ccc2nc(-c3ccccc3)c(-c3ccccc3)nc2c1, which inhibition of growth at 10 µM is on record?
Answer: 44%

System: HCT-116
Test: Growth inhibition of human HCT116 cells at 10 uM after 48 hrs by sulforhodamine B assay
Assay type: functional
Conditions: HCT-116, 48 h, read-out: GI
In short: as §2

Question: Which inhibition of growth at 10 µM does the source give for O=S(=O)(Nc1cccc2ccccc12)c1ccc2nc(-c3ccccc3)c(-c3ccccc3)nc2c1 here?
Answer: 49.9%

System: K562
Test: Growth inhibition of human K562 cells at 10 uM after 48 hrs by sulforhodamine B assay
Assay type: functional
Conditions: K562, 48 h, read-out: GI
In short: as §1

Question: With O=S(=O)(Nc1cccc2ccccc12)c1ccc2nc(-c3ccccc3)c(-c3ccccc3)nc2c1 as the compound, how does the inhibition of growth at 10 µM read?
Answer: 49.6%

System: SK-MEL-28
Test: Growth inhibition of human SK-MEL-28 cells at 10 uM after 48 hrs by sulforhodamine B assay
Assay type: functional
Conditions: SK-MEL-28, 48 h, read-out: GI
In short: as §1

Question: For O=S(=O)(Nc1cccc2ccccc12)c1ccc2nc(-c3ccccc3)c(-c3ccccc3)nc2c1, which inhibition of growth at 10 µM is on record?
Answer: 5.98%

System: M14
Test: Growth inhibition of human M14 cells at 10 uM after 48 hrs by sulforhodamine B assay
Assay type: functional
Conditions: M14, 48 h, read-out: GI
In short: as §1

Question: Which inhibition of growth at 10 µM does the source give for O=S(=O)(Nc1cccc2ccccc12)c1ccc2nc(-c3ccccc3)c(-c3ccccc3)nc2c1 here?
Answer: 2.23%

System: 786-0
Test: Growth inhibition of human 786-0 cells at 10 uM after 48 hrs by sulforhodamine B assay
Assay type: functional
Conditions: 786-0, 48 h, read-out: GI
In short: (§3)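 Single-dose NCI-60 prescreen at 10 µM for 48 h at 37 °C and 5% CO2, using cells grown in RPMI 1640 with 5% FBS and 2 mM glutamine. Protein was measured by SRB after TCA fixation: 10% final for adherent lines, 16% for suspension lines. Absorbance was read at 515 nm. Percent growth inhibition was obtained by subtracting percent growth from 100.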

Question: With O=S(=O)(Nc1cccc2ccccc12)c1ccc2nc(-c3ccccc3)c(-c3ccccc3)nc2c1 as the compound, how does the inhibition of growth at 10 µM read?
Answer: 4.34%

System: HL-60(TB)
Test: Growth inhibition of human HL-60(TB) cells at 10 uM after 48 hrs by sulforhodamine B assay
Assay type: functional
Conditions: HL-60, 48 h, read-out: GI
In short: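 Single-dose NCI-60 primary screen at 10 µM, 48 h exposure, SRB read-out. Growth percentage of treated versus untreated cells was recorded and given as percent inhibition by subtraction.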

Question: For O=S(=O)(Nc1cccc2ccccc12)c1ccc2nc(-c3ccccc3)c(-c3ccccc3)nc2c1, which inhibition of growth at 10 µM is on record?
Answer: 71%

System: SF-295
Test: Growth inhibition of human SF295 cells at 10 uM after 48 hrs by sulforhodamine B assay
Assay type: functional
Conditions: SF-295, 48 h, read-out: GI
In short: as §1

Question: With O=S(=O)(Nc1cccc2ccccc12)c1ccc2nc(-c3ccccc3)c(-c3ccccc3)nc2c1 as the compound, how does the inhibition of growth at 10 µM read?
Answer: 3.88%

System: IGROV-1
Test: Growth inhibition of human IGROV1 cells at 10 uM after 48 hrs by sulforhodamine B assay
Assay type: functional
Conditions: IGROV-1, 48 h, read-out: GI
In short: as §1

Question: Which inhibition of growth at 10 µM does the source give for O=S(=O)(Nc1cccc2ccccc12)c1ccc2nc(-c3ccccc3)c(-c3ccccc3)nc2c1 here?
Answer: 1.78%

System: SW-620
Test: Growth inhibition of human SW620 cells at 10 uM after 48 hrs by sulforhodamine B assay
Assay type: functional
Conditions: SW-620, 48 h, read-out: GI
In short: as §1

Question: Which inhibition of growth at 10 µM does the source give for O=S(=O)(Nc1cccc2ccccc12)c1ccc2nc(-c3ccccc3)c(-c3ccccc3)nc2c1 here?
Answer: 26.8%

System: SNB-75
Test: Growth inhibition of human SNB75 cells at 10 uM after 48 hrs by sulforhodamine B assay
Assay type: functional
Conditions: SNB-75, 48 h, read-out: GI
In short: as §1

Question: For O=S(=O)(Nc1cccc2ccccc12)c1ccc2nc(-c3ccccc3)c(-c3ccccc3)nc2c1, which inhibition of growth at 10 µM is on record?
Answer: 39.9%

System: RXF 393
Test: Growth inhibition of human RXF393 cells at 10 uM after 48 hrs by sulforhodamine B assay
Assay type: functional
Conditions: RXF 393, 48 h, read-out: GI
In short: as §1

Question: With O=S(=O)(Nc1cccc2ccccc12)c1ccc2nc(-c3ccccc3)c(-c3ccccc3)nc2c1 as the compound, how does the inhibition of growth at 10 µM read?
Answer: 48.6%

System: COLO 205
Test: Growth inhibition of human COLO205 cells at 10 uM after 48 hrs by sulforhodamine B assay
Assay type: functional
Conditions: COLO 205, 48 h, read-out: GI
In short: as §3

Question: With O=S(=O)(Nc1cccc2ccccc12)c1ccc2nc(-c3ccccc3)c(-c3ccccc3)nc2c1 as the compound, how does the inhibition of growth at 10 µM read?
Answer: 27.9%

System: not listed separately
Test: Oral bioavailability in human
Assay type: ADME, organism-based
Conditions: in silico prediction

Question: Which bioavailability does the source give for O=S(=O)(Nc1cccc2ccccc12)c1ccc2nc(-c3ccccc3)c(-c3ccccc3)nc2c1 here?
Answer: 100%

System: A549
Test: Growth inhibition of human A549/ATCC cells at 10 uM after 48 hrs by sulforhodamine B assay
Assay type: functional
Conditions: A549, 48 h, read-out: GI
In short: as §3

Question: With O=S(=O)(Nc1cccc2ccccc12)c1ccc2nc(-c3ccccc3)c(-c3ccccc3)nc2c1 as the compound, how does the inhibition of growth at 10 µM read?
Answer: 15.3%

System: OVCAR-4
Test: Growth inhibition of human OVCAR4 cells at 10 uM after 48 hrs by sulforhodamine B assay
Assay type: functional
Conditions: OVCAR-4, 48 h, read-out: GI
In short: as §1

Question: For O=S(=O)(Nc1cccc2ccccc12)c1ccc2nc(-c3ccccc3)c(-c3ccccc3)nc2c1, which inhibition of growth at 10 µM is on record?
Answer: 31.2%

System: TK-10
Test: Growth inhibition of human TK10 cells at 10 uM after 48 hrs by sulforhodamine B assay
Assay type: functional
Conditions: TK-10, 48 h, read-out: GI
In short: as §1

Question: With O=S(=O)(Nc1cccc2ccccc12)c1ccc2nc(-c3ccccc3)c(-c3ccccc3)nc2c1 as the compound, how does the inhibition of growth at 10 µM read?
Answer: 6.34%

System: SNB-19
Test: Growth inhibition of human SNB19 cells at 10 uM after 48 hrs by sulforhodamine B assay
Assay type: functional
Conditions: SNB-19, 48 h, read-out: GI
In short: as §1

Question: For O=S(=O)(Nc1cccc2ccccc12)c1ccc2nc(-c3ccccc3)c(-c3ccccc3)nc2c1, which inhibition of growth at 10 µM is on record?
Answer: 9.78%

System: HOP-62
Test: Growth inhibition of human HOP62 cells at 10 uM after 48 hrs by sulforhodamine B assay
Assay type: functional
Conditions: HOP-62, 48 h, read-out: GI
In short: as §2

Question: For O=S(=O)(Nc1cccc2ccccc12)c1ccc2nc(-c3ccccc3)c(-c3ccccc3)nc2c1, which inhibition of growth at 10 µM is on record?
Answer: 2.24%

System: DU-145
Test: Growth inhibition of human DU145 cells at 10 uM after 48 hrs by sulforhodamine B assay
Assay type: functional
Conditions: DU-145, 48 h, read-out: GI
In short: as §3

Question: With O=S(=O)(Nc1cccc2ccccc12)c1ccc2nc(-c3ccccc3)c(-c3ccccc3)nc2c1 as the compound, how does the inhibition of growth at 10 µM read?
Answer: 10.9%

System: OVCAR-8
Test: Growth inhibition of human OVCAR8 cells at 10 uM after 48 hrs by sulforhodamine B assay
Assay type: functional
Conditions: OVCAR-8, 48 h, read-out: GI
In short: as §1

Question: With O=S(=O)(Nc1cccc2ccccc12)c1ccc2nc(-c3ccccc3)c(-c3ccccc3)nc2c1 as the compound, how does the inhibition of growth at 10 µM read?
Answer: 20.6%

System: MDA-MB-231
Test: Growth inhibition of human MDA-MB-231 cells at 10 uM after 48 hrs by sulforhodamine B assay
Assay type: functional
Conditions: MDA-MB-231, 48 h, read-out: GI
In short: as §1

Question: For O=S(=O)(Nc1cccc2ccccc12)c1ccc2nc(-c3ccccc3)c(-c3ccccc3)nc2c1, which inhibition of growth at 10 µM is on record?
Answer: 38.7%

System: BT-549
Test: Growth inhibition of human BT549 cells at 10 uM after 48 hrs by sulforhodamine B assay
Assay type: functional
Conditions: BT-549, 48 h, read-out: GI
In short: as §3

Question: For O=S(=O)(Nc1cccc2ccccc12)c1ccc2nc(-c3ccccc3)c(-c3ccccc3)nc2c1, which inhibition of growth at 10 µM is on record?
Answer: 32.6%
